Experimental data collected from several papers.
Target: Calcium/calmodulin-dependent protein kinase type II subunit alpha (CAMK2A, Homo sapiens, UniProt Q9UQM7)
Concentration: 1 µM

C[C@@H]1CCN(c2nccc(-c3cnn4ncccc34)n2)C1
remaining binding (binding): 80%

N#CC1(c2ccccn2)CCN(Cc2cc(C(=O)N3CCCC3)c(=O)n3ccccc23)CC1
remaining binding (cell-free assay, competition with immobilised ligand): 84%

O=C(c1ccc(Nc2ncc(Cl)c(-c3cc4ccccc4s3)n2)cc1)N1CCC(N2CCCC2)CC1
remaining binding (binding, competition with immobilised ligand): 75%

O=c1nc(-c2ccccn2)sc2ccccc12
remaining binding (cell-free assay, competition with immobilised ligand): 100%

O=C(NCC1CCOCC1)c1n[nH]cc1NC(=O)c1c(F)cccc1F
remaining binding (binding, competition with immobilised ligand): 94%

O=C(NCCCN1CCOCC1)c1ccc(Nc2ncc(Cl)c(-c3ccc(Cl)s3)n2)cc1
remaining binding (binding, competition with immobilised ligand): 91%

C=CC(=O)N1CCC(C(=O)NCC(=O)N2CCN(c3nc(-c4cnc(N)nc4C(F)F)nc(N4CCOCC4)n3)CC2)CC1
remaining binding (binding, competition with immobilised ligand): 96%

CC(=O)C1=C(C)N(c2cccc(C(F)(F)F)c2)C(=O)N[C@@H]1c1ccc(C#N)nc1
remaining binding (cell-free assay, competition with immobilised ligand): 92.5%

CCN1CCN(Cc2ccc(C(=O)Nc3ccc(C)c(Oc4ccc5c(c4)CC(=O)N5)c3)cc2C(F)(F)F)CC1
remaining binding (binding, competition with immobilised ligand): 100%

Cc1cnn2ncc(-c3ccnc(N(C)C)n3)c2c1
remaining binding (binding): 86%

O=C(c1ccc(Nc2nccc(-c3cc4ccccc4s3)n2)cc1)N1CCC(N2CCCC2)CC1
remaining binding (binding, competition with immobilised ligand): 95%

CS(=O)(=O)NCC[C@H](NC(=O)c1cncc2c1cnn2-c1ccc(F)cc1)c1ccnc(S(C)(=O)=O)c1
remaining binding (cell-free assay, competition with immobilised ligand): 100%

CN(C)c1nccc(-c2cnn3ncccc23)n1
remaining binding (binding): 62%

CN(C(=O)c1ccccc1)c1cc(N(C)c2ccc3c(c2)CCc2ccc(C(=O)NCCN4CCOCC4)cc2C3=O)ccc1F
remaining binding (cell-free assay, competition with immobilised ligand): 86%

F[C@@H]1CCN(c2nccc(-c3cnn4ncccc34)n2)C1
remaining binding (binding): 100%

O=C(Nc1cnc(Oc2ccc(F)cc2)nc1)N1CCc2ncccc2[C@@H]1c1ccc(F)cc1
remaining binding (cell-free assay, competition with immobilised ligand): 92%

N[C@H]1CCN(c2nccc(-c3cnn4ncccc34)n2)C1
remaining binding (binding): 100%

COc1cnc(Nc2cccc(S(N)(=O)=O)c2)nc1N1CCN(c2ccccc2)C(=O)C1
remaining binding (binding, competition with immobilised ligand): 100%

CN(c1nccc(-c2cnn3ncccc23)n1)C1CC1
remaining binding (binding): 93%

CNC(=O)[C@@H]1CC[C@@H](n2c(-c3ccc4cnccc4c3)nc3ccc(C(=O)NCc4cccc(C(N)=O)c4)cc32)C1
remaining binding (binding, competition with immobilised ligand): 100%

CN(CCCC(F)(F)F)c1nccc(-c2cnn3ncccc23)n1
remaining binding (binding): 91%

NS(=O)(=O)c1cc(NC(=O)Cc2ccccc2)ccc1Oc1cccc(Cl)c1
remaining binding (cell-free assay, competition with immobilised ligand): 96%
